Screening results (PubChem)
This is one part of a sample in which hits are shown more often than they occur.
Lung fibro prol: antiproliferative effect on LL 47 fibroblasts – human, LL 47 cells, CellTiter-Glo luminescence, primary screen. LL 47 human lung fibroblast viability, ATP luminescence; hits give low values. 85,000 tested, 1.1% active. viability, % at 10 µM;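 active = viability at or below 50% in the single dose screen; inactive = viability above 50%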;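 note: compound exposure lasted 72 h before the ATP readout; 100% = median luminescence of untreated cell-only wells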
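Test system: LL 47 human lung fibroblasts / Incubation: 72 h compound exposure at 37 °C after overnight plating / Technique: luminescent ATP detection, CellTiter-Glo / Compound dosing: 0.1% DMSO in all compound wells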
PTEN del growth: growth suppression of PTEN-null HCT116, primary screen, cell-based, CellTiter-Glo; HCT116 PTEN-null viability, 60 h; hits give low values; viability, % at 10 µM; 140,000 tested, 1.2% active;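 active = viability at or below a set limit, 4 SD under the median of all tested compounds, cut at about 3.7% in these data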;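 note: PTEN knockout HCT116 line with beta catenin targeted HCT116 as companion control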
bCat KO growth: primary screen for growth suppressors in beta-catenin knockout HCT116 cells (colon tumor, human); AID 818, 2007; 140,000 tested, 1.5% active; viability, % at 10 µM; HCT116 beta-catenin knockout viability, CellTiter-Glo, 60 h; hits give low values;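 active = viability at or under a set limit, the compound median less 4 SD, cut at about 6% in these data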;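 note: 0% = Hyamine 1622 control at 20 µM and 100% = untreated cell control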
H69AR growth 86K: proliferation blockers of H69AR lung cancer cells, primary screen, cell-based, human, 86K library; viability, % at 10 µM; AID 598, 2007; 85,000 tested, 6% active; H69AR lung tumor viability, ATP luminescence, 72 h; hits give low values;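 active = viability at or below 40%; inactive = viability above 40%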;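 note: multidrug resistant small cell line overexpressing MRP-1 efflux transporter; 100% = mean luminescence of untreated control wells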
HUVEC prolif 384: inhibitors of HUVEC proliferation, primary screen, cell-based, 384-well; viability, % at 10 µM (by protocol); CellTiter-Glo luminescence, 72 h; hits give low values; 86,000 tested, 1.1% active;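 active = viability at or below 30%; inactive = viability above 30%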;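 note: 100% = median luminescence of DMSO-only cell control wells on each plate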
Numbers without * were called inactive; / = no result shown.

SMILES | Lung fibro prol | PTEN del growth | bCat KO growth | H69AR growth 86K | HUVEC prolif 384
Cc1ccc(-c2nc3cnccn3c2Nc2ccc3c(c2)OCO3)cc1 | 92 | 58 | 63 | 25* | 78
COc1ccc(-c2[nH]n(-c3ccc([N+](=O)[O-])cc3)c(=O)c2C=NCc2ccccc2)cc1 | / | 82 | 86 | / | /
COc1cccc(-c2nc(-c3ccc(NC(=O)c4cccnc4)cc3)no2)c1 | 100 | 87 | 87 | 26* | 101
Cc1cc(N2CCCCC2)n2ncc(-c3ccccc3)c2n1 | 87 | 73 | 76 | 38* | 81
O=C(NN1CCOCC1)c1cc(-c2cccs2)nc2ccccc12 | / | 94 | 92 | / | /
COc1cc2c(=O)n(Cc3ccco3)c(=O)n(CC(=O)c3ccc(Br)cc3)c2cc1OC | 80 | 9 | 29 | 17* | 73
Cc1csc(NC(=O)CSc2nnc3c4ccccc4nc(C(C)(C)C)n23)n1 | / | 13 | 11 | / | /
N#CCCn1cc(/C=N/O)c(-c2ccc(Cl)cc2)n1 | 93 | 89 | 86 | 95 | 101
O=C(N/N=C/c1ccc(Br)s1)c1ccccc1[N+](=O)[O-] | / | 87 | 75 | / | /
Brc1ccccc1-c1csnn1 | / | 94 | 98 | / | /
COc1ccc(NC(=O)c2ccc(C)o2)c([N+](=O)[O-])c1 | / | 82 | 83 | / | /
CCOc1ccc(/C=C/C(=O)NCc2ccccc2)cc1 | / | 99 | 94 | / | /
CN(Cc1ccccc1)S(=O)(=O)c1ccc(S(=O)(=O)N(Cc2ccc(F)cc2)C2CCCC2)cc1 | 99 | 88 | 85 | 32* | 87
Cc1cc(NC(c2cccnc2)c2ccc3cccnc3c2O)no1 (stereo not drawn) | 3.9* | 5 | 4.3* | 31* | 57
O=C(CSc1nnc(CCCOc2ccc(Cl)cc2Cl)o1)Nc1ccc(C(=O)O)cc1 | / | 97 | 93 | / | /
COc1ccc([N+](=O)[O-])cc1C1NN=C(c2ccccc2O)S1 (stereo not drawn) | 61 | 69 | 72 | 27* | 74
Cc1cc(C)c[n+](-c2[nH]c(=O)sc2/C=N/NC([S-])=Nc2ccccc2)c1 | / | 98 | 93 | / | /
N#Cc1c(NC(=O)CSc2ncn[nH]2)sc2c1CCCCC2 | 79 | 85 | 84 | 28* | 79
COc1ccc(-c2nn(-c3ccccc3)cc2/C=N/NC(=O)c2ccc3c(c2)OCO3)cc1 | / | 67 | 72 | / | /
N#Cc1ccccc1/C=N/Nc1nc(-c2ccccc2)c2cc(Br)ccc2n1 | / | 6 | 2.1* | / | /
C/C(=C/Cc1c(O)cc2oc(C)cc(=O)c2c1O)COC1OC(CO)C(O)C(O)C1O (stereo not drawn) | / | 97 | 87 | / | /
CCOC(=O)c1sc(/N=C/c2ccc(O)cc2O)cc1C | / | 93 | 90 | / | /
CCN(CC)S(=O)(=O)c1ccc(N2CCOCC2)c(NS(=O)(=O)c2cc(C(C)(C)C)ccc2C)c1 | / | 72 | 62 | / | /
c1coc(CNc2nc(N3CCCCC3)nc3ccccc23)c1 | 81 | 29 | 24 | 5.3* | 56
O=c1[nH]c(=O)n(Cc2ccccc2)c2nc(-c3ccco3)cc(C(F)(F)F)c12 | 58 | 51 | 75 | 31* | 44
SMILES | Lung fibro prol | PTEN del growth | bCat KO growth | H69AR growth 86K | HUVEC prolif 384
Cc1nn(CC(=O)Nc2cccnc2N2CCOCC2)c(=O)c2ccccc12 | 104 | / | / | 89 | 89
O=C(Nc1ccccc1-c1nc2ccccc2s1)C1=COCCO1 | / | 83 | 82 | / | /
CCCn1nc(C(=O)NCCc2ccc(S(N)(=O)=O)cc2)c2ccccc2c1=O | 102 | 84 | 88 | 80 | 92
CC1Cc2ccccc2N1Cc1nc2cc(Cl)ccc2c(=O)[nH]1 (stereo not drawn) | 82 | 71 | 67 | 25* | 74
CCCCN1C2CCCC1CC(NC(=O)N(C(C)C)C(C)C)C2 (stereo not drawn) | 103 | / | / | 71 | 105
COc1ccc(N/N=C(\C#N)C(N)=O)cc1 | / | 99 | 96 | / | /
CCN1/C(=C(\O)c2ccccc2)C(=O)c2ccccc2S1(=O)=O | 89 | 62 | 52 | 33* | 62
COC(=O)c1cc(OC)c(OC)cc1NC(=O)Cn1nnc(-c2ccccc2Cl)n1 | 93 | 84 | 78 | 35* | 58
CCCCc1c(C)c(C#N)c2nc3ccccc3n2c1Cl | / | 1.1* | 1.3* | / | /
